Experimental data from PubChem BioAssay AID652191 (Vanderbilt Specialized Chemistry Center, 2013).
pKi: −log10 of the molar value. The source made the active and inactive calls. How the calls were made is not given here.

Target: Metabotropic glutamate receptor 5 (Rattus norvegicus) (UniProt P31424)
Experiment: mGlu5 allosteric site binders, biochemical, rat, HEK293A membranes, three-point Ki (AID 652191)
Conditions: rmGlu5 HEK293A membranes, [3H]methoxyPEPy displacement
Method in brief: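 Material – membranes from HEK293A cells with stable rat mGlu5 expression · Amount – 50 µg membranes per well · Also added – 2 nM [3H]methoxyPEPy · Schedule – 1 h shaking incubation of membranes, radioligand and compound, room temperature · Signal – Filtration separating bound radioligand, then scintillation counting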

Sequence of Metabotropic glutamate receptor 5 (Rattus norvegicus) (P31424 whole entry, looked up): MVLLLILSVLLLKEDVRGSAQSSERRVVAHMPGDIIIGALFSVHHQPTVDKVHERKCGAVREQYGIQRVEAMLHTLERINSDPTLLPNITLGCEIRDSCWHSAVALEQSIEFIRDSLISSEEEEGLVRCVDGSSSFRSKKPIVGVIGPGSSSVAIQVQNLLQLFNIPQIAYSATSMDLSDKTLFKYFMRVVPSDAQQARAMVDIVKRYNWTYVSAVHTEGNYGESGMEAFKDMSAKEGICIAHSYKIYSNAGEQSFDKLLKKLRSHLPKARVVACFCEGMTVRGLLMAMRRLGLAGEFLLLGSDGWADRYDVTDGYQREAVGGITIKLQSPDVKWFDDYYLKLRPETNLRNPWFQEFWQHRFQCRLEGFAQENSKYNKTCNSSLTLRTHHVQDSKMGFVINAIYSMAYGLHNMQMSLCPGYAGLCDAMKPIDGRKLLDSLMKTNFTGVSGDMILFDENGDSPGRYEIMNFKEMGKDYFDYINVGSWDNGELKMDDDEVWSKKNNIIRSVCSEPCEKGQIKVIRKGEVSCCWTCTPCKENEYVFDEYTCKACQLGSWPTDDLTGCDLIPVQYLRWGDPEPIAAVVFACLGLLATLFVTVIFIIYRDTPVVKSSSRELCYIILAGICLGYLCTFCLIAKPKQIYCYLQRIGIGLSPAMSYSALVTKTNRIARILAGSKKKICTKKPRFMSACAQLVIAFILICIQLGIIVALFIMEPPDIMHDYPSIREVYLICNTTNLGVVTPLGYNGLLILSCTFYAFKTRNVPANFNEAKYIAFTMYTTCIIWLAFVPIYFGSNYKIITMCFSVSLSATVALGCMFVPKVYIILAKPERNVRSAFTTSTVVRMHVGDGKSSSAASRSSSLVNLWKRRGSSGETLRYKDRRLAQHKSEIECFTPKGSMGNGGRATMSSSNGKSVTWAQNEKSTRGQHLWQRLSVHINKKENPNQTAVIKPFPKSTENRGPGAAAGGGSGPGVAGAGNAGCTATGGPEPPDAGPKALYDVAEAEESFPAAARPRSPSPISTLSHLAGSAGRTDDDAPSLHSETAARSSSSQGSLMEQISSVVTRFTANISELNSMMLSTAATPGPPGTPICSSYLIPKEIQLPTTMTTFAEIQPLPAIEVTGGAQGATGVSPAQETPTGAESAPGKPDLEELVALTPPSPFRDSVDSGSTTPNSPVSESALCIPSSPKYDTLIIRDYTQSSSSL

Row | SMILES | pKi | Ki
1 | CNC(=O)c1ccc(C#Cc2cccc(F)c2)cn1 |  | inactive
2 | O=C(c1ccc(C#Cc2cccc(F)c2)nc1)N1CCC1 |  | inactive
3 | O=C(c1ccc(C#Cc2cccc(F)c2)cn1)N1CC(O)(c2ccccc2)C1 |  | inactive
4 | O=C(c1ccc(C#Cc2cccc(F)c2)nc1)N1CCOCC1 |  | inactive
5 | CNC(=O)c1ccc(C#Cc2cccc(F)c2)cc1 |  | inactive
6 | O=C(c1ccc(C#Cc2cccc(F)c2)cc1)N1CCOCC1 |  | inactive
7 | O=C(c1ccc(C#Cc2cccc(F)c2)cc1)N1CCC1 | 7.40 | 

Other lines, results leading:

Row | pKi | Ki | SMILES
8 | 7.70 |  | O=C(c1ccc(C#Cc2cccc(F)c2)cn1)N1CCCC1
9 | 8.42 |  | O=C(c1ccc(C#Cc2cccc(F)c2)cn1)N1CCCCCC1
10 | 8.35 |  | O=C(c1ccc(C#Cc2cccc(F)c2)cn1)N1CCC(F)(F)CC1
11 | 8.00 |  | O=C(c1ccc(C#Cc2cccc(F)c2)cn1)N1CCCCC1
12 | 7.15 |  | O=C(c1ccc(C#Cc2cccc(F)c2)cn1)N1CC(F)C1
13 | 8.32 |  | CC1CCN1C(=O)c1ccc(C#Cc2cccc(F)c2)cn1 (stereo not drawn)
14 |  | inactive | O=C(c1ccc(C#Cc2cccc(F)c2)cn1)N1CCC(O)CC1
15 | 8.00 |  | O=C(c1ccc(C#Cc2cccc(F)c2)cn1)N1CCC(F)(F)C1
16 | 7.15 |  | O=C(c1ccc(C#Cc2cccc(F)c2)cn1)N1CCOCC1
17 | 7.40 |  | O=C(c1ccc(C#Cc2cccc(F)c2)cn1)N1CCC1
18 | 8.00 |  | O=C(c1ccc(C#Cc2cccc(F)c2)cn1)N1CC2CC2C1 (stereo not drawn)
